# TRPC4 agonist: opens the mouse TRPC4 cation channel; AID 2237; 0.49% of 310,000 active; B-score at 10 µM; HEK293 TRPC4beta/mu-opioid, Fluo4 calcium fluorescence; active compounds read high; Q9QUQ5;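 active means B-score above 5 SD of library B-scores, and initial fluorescence ratio not above library mean plus 5 SD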;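 further: positive B-score marks a calcium rise read as TRPC4 activation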
#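 system = HEK293 cells stably co-expressing mouse TRPC4beta and mu-opioid receptor | schedule = Fluo4 dye loading 45 min at room temperature, 110 s recording | measure = B-scored integrated calcium fluorescence ratio | signal = Fluo4 calcium-sensitive dye fluorescence, kinetic, 1 Hz baseline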
# TRPC4 block: blocks the mouse TRPC4 cation channel; Q9QUQ5; HEK293 TRPC4beta/mu-opioid, DAMGO-evoked Fluo4 calcium flux; active compounds read low; B-score at 10 µM; 0.39% of 300,000 active;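 active means B-score over 3 SD under the library average, no early fluorescence shift, positive overall ratio signal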
#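 Assay system: TRPC4beta/mu-opioid receptor HEK293 cell line; compound dosing: single concentration per test compound; detection: Fluo4 Ca2+ flux fluorescence; evaluation: per-well B score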
# TRPC6 inh: blocks the mouse TRPC6 cation channel; 1.1% of 310,000 active; Q61143; B-score at 10 µM; HEK293-TRPC6, membrane potential dye, ACh-evoked depolarization; active compounds read low;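 active means B-score under library mean minus 3 SD, initial fluorescence not abnormally high, positive integrated signal ratio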;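 further: B-score derived from integrated fluorescence ratio over the kinetic read; more negative B-score means stronger inhibition of depolarization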
# Target sequence (Q61143 whole entry, looked up): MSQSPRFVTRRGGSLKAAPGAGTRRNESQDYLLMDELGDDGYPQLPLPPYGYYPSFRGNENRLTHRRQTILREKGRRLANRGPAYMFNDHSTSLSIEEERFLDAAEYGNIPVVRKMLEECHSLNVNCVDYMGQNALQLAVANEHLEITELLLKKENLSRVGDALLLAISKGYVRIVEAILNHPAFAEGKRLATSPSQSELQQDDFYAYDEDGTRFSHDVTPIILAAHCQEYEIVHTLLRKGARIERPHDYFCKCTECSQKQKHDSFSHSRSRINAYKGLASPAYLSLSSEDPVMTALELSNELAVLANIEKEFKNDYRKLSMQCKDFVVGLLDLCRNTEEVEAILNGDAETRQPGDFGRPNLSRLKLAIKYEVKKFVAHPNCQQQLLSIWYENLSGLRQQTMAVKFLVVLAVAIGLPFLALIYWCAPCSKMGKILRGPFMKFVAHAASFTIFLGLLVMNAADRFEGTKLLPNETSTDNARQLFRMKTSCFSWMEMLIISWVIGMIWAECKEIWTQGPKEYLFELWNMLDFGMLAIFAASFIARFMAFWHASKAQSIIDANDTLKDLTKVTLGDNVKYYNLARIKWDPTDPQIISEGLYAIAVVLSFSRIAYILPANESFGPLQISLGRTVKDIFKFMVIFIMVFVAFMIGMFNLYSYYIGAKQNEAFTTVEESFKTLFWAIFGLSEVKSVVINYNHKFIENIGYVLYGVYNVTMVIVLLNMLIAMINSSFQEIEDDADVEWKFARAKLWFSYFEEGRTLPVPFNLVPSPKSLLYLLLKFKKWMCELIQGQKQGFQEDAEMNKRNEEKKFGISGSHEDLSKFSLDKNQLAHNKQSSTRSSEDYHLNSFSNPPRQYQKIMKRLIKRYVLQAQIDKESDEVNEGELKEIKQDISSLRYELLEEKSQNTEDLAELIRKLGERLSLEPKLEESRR
# TRPC6 act: mouse TRPC6 channel activation | HEK293-TRPC6 membrane potential dye fluorescence; active compounds read high | B-score at 10 µM | 0.13% of 310,000 active;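 active means B-score of the integrated fluorescence ratio above library mean plus 3 SD, and starting fluorescence ratio within library mean plus 5 SD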;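 further: higher score means more depolarization so channel activation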
# TRPC4 potent: allosteric potentiators of mouse TRPC4 channel | Q9QUQ5 | HEK293 TRPC4beta/mu-opioid, DAMGO EC20, Fluo-4 Ca2+ flux; active compounds read high | B-score at 10 µM | 0.42% of 310,000 active | AID 2227;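 active means B-score of calcium response area above 5 SD of library B-scores, with initial fluorescence ratio within 5 SD of library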;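 further: B-score of integrated fluorescence ratio over time as area under calcium response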
# TRPC4 sel inh 2: mouse TRPC4 off-target activity of TRPC6 inhibitors, second screen. HEK293 TRPC4/MOR, membrane potential dye fluorescence; channel activated by saturating DAMGO dose. shares compounds with TRPC6 inh. AID 2776. 42% of 920 active. inhibition, % at 10 µM;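 active means compounds whose fluorescence signal differed from control wells by over 3 SD, either direction, in both duplicate plates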
# TRPC4 spec: selectivity of TRPC6 inhibitors: effect on mouse TRPC4. shares compounds with TRPC6 inh. HEK293 TRPC4/mu-opioid, membrane potential fluorescence. activity change, negative = inhibition, % at 10 µM. 61% of 920 active. AID 2777;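 active means rise or fall in signal beyond 3 SD of buffer-only wells in both replicate plates, either sign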;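 further: integrated kinetic ratio of fluorescence range over baseline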
# HEK293 MPD ctr 2-1: second counter-screen for TRPC6 inhibitors: parental HEK293 cells | shares compounds with TRPC6 inh | parental HEK293 membrane potential dye fluorescence; maximal acetylcholine challenge after compound addition | signal change vs control, % at 10 µM | 31% of 920 active | AID 2779;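 active means membrane potential signal moving either way by over 3 SD of the maximum-effect control, in both duplicate plates, meaning non-specific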
# HEK293 MPD ctr-1: parental HEK293 nonspecific activity of TRPC6 inhibitors; shares compounds with TRPC6 inh; parental HEK293 membrane potential dye fluorescence; membrane potential signal change, % at 10 µM; 60% of 920 active;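 active means membrane potential signal shifting up or down by more than 3 SD of buffer-only wells, on both duplicate plates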
# HEK293 MPD ctr-2: parental HEK293 nonspecific activity of TRPC6 modulators | shares compounds with TRPC6 inh | membrane potential dye fluorescence | membrane potential signal change, % at 10 µM | 51% of 2,400 active | AID 488924;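 active means membrane potential signal moves up or down beyond 5 SD from buffer-only wells, on both duplicate plates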
# HEK293 MPD ctr 2-2: second counter-screen for TRPC6 modulators: effect in parental HEK293 cells | shares compounds with TRPC6 inh | membrane potential dye fluorescence; after compound, maximal acetylcholine stimulation | inhibition, % at 10 µM | 14% of 2,400 active | AID 488926;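 active means membrane potential signal drops by more than 5 SD from the mean control signal, in both duplicate plates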;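 further: plate controls were acetylcholine ECmax control wells for no effect and buffer only wells for full effect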
# TRPC4 ctr mod: tests whether TRPC6 modulators also affect mouse TRPC4 | shares compounds with TRPC6 inh | HEK293 TRPC4/mu-opioid, membrane potential fluorescence | percent change from control (negative = decrease, positive = increase), % at 10 µM | 69% of 2,400 active | AID 488927;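 active means membrane potential signal moved up or down beyond 5 SD of buffer control wells, in both duplicate plates, actives on both sides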;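 further: plate controls were assay buffer wells for no effect and DAMGO maximal-effect wells for full effect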
# TRPC4/MOR inh 2: second selectivity test of TRPC6 modulators against mouse TRPC4. 55% of 2,400 active. inhibition, % at 10 µM. HEK293 TRPC4/mu-opioid, membrane potential dye fluorescence; stimulated with maximal-effect DAMGO. shares compounds with TRPC6 inh;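 active means drop in membrane potential signal beyond 5 SD of the control wells in both duplicate plates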;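 further: TRPC4 counter screen for TRPC6 hits run under conditions tuned for TRPC6 not TRPC4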
# TRPC6 inh conf: confirmation of mouse TRPC6 inhibitors; shares compounds with TRPC6 inh; HEK293-TRPC6, membrane potential dye, ACh-evoked depolarization; inhibition, % at 10 µM; 43% of 3,300 active;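 active means fluorescence ratio falls more than 5 SD below the full-stimulation control mean, in both duplicate runs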;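 further: integrated fluorescence ratio of peak minus minimum over baseline after agonist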
# TRPC6 act confirm: mouse TRPC6 activator confirmation; activation, % at 10 µM; AID 488961; 11% of 2,800 active; HEK293-TRPC6 membrane potential dye fluorescence, FDSS; shares compounds with TRPC6 inh;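 active means ratio signal rise beyond 5 SD above unstimulated control wells' mean, seen in both duplicate runs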;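 further: plate controls were buffer EC0 wells for no effect and acetylcholine ECmax response for full effect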
# * marks the source's active call; other numbers are inactive results; i = inactive; / = no result shown; + = active, no number. Shown are actives, neighbours in structure and some others; about 2.3% of the full set was active somewhere.
SMILES,TRPC4 agonist,TRPC4 block,TRPC6 inh,TRPC6 act,TRPC4 potent,HEK293 MPD ctr-2,HEK293 MPD ctr 2-2,TRPC4 ctr mod,TRPC4/MOR inh 2,TRPC6 inh conf,TRPC6 act confirm,others
O=C(Nc1ccccc1)C1=C[C@H](c2ccc(C(F)(F)F)cc2)C[C@H](OCc2ccc(CO)cc2)O1,i,i,i,i,i,/,/,/,/,/,/,
Cc1nn(-c2ccccc2)c(C)c1/C=N/Nc1nc2ccccc2[nH]1,i,i,i,i,i,/,/,/,/,/,/,
COc1ccccc1N1CCN(S(=O)(=O)CCNC(=O)c2cccc(F)c2)CC1,i,i,i,i,i,/,/,/,/,/,/,
Cc1cc(C[n+]2cc(Cl)ccc2N)c2ncccc2c1,i,i,i,i,i,/,/,/,/,/,/,
CCOC(=O)c1cnc2c(OC)cccc2c1N1CCN(c2ccccc2OC)CC1,i,i,i,i,i,/,/,/,/,/,/,
Cn1c(=O)c2c(nc(CN3CCc4ccccc4C3)n2Cc2ccccc2)n(C)c1=O,i,i,-5.7*,i,46*,i,i,109%*,68%*,i,/,
CN(C)N(Cc1ccccc1)C(=O)C(O)(c1ccccc1)c1ccccc1,i,i,i,i,i,/,/,/,/,/,/,
Nc1nonc1C(=O)NCCNCc1ccccc1OCc1ccc(F)cc1,i,i,-6.3*,i,i,141%*,i,12%*,86%*,46%*,/,
Cc1cccc(NC(=O)CSCC(=O)NNC(=O)c2ccoc2C)c1,i,i,i,i,i,/,/,/,/,/,/,
N=c1c(C(=O)NCc2ccc3c(c2)OCO3)cc2c(=O)n3ccccc3nc2n1CC1CCCO1 (stereo not given),i,i,i,i,i,/,/,/,/,/,/,
C#CC[N+](C)(C)CCCCCCCCCCCC,i,i,-5.1*,i,i,i,i,19%*,45%*,60%*,/,
Cc1c(C)n(Cc2ccccc2)c2ncnc(NCCN(C)C)c12,i,i,-7.1*,i,i,/,/,/,/,i,i,TRPC4 sel inh 2=i;TRPC4 spec=-17%*;HEK293 MPD ctr 2-1=i;HEK293 MPD ctr-1=-277%*
CCC/C(O)=N\S(=O)(=O)c1ccc(N=NN(C)C)cc1,i,i,i,i,i,/,/,/,/,/,/,
O=C1CC(c2ccc(F)cc2)CC(O)=C1C=NCCN1CCNCC1 (stereo not given),i,i,i,i,i,/,/,/,/,/,/,
CC(O)(C#CCN1CCCCC1)c1ccccc1 (stereo not given),i,i,i,i,i,/,/,/,/,/,/,
O=C(CNCC1CCCO1)Nc1ccc(N2CCCCCC2)cc1 (stereo not given),i,i,-6.3*,i,i,i,i,-16%*,33%*,i,i,
COc1ccc(/C(C)=N/NC2=NCCN2)cc1Cl,i,i,i,i,i,/,/,/,/,/,/,
CCC(C(=O)NC1CCCCC1)n1c(SCc2ccccc2F)nc2ccncc21 (stereo not given),i,i,-5.2*,i,i,i,i,i,i,i,i,
CN(C)C(CNC(=O)c1cc(Br)ccc1Cl)c1ccco1 (stereo not given),i,i,i,i,i,/,/,/,/,/,/,
COc1ccccc1CNC(=O)COC(=O)c1cc([N+](=O)[O-])ccc1N1CCOCC1,i,i,-5.1*,i,i,i,i,14%*,i,i,/,
CCOC(=O)c1ccc2nc(C)c3c(c2c1)OC(C)C3 (stereo not given),i,i,-5.2*,i,i,-112%*,i,-13%*,i,i,i,
CCOC(=O)c1cc2cc([N+](=O)[O-])ccc2oc1=O,i,i,i,i,i,/,/,/,/,/,/,
CCOC(=O)c1cnc2c(ccc3ccccc32)c1NCCCN(C)C,i,i,-6.4*,i,i,i,70%*,i,56%*,48%*,i,
CC(C)(C)N(Cc1ccccc1)C(=O)c1ccc(Cl)cc1[N+](=O)[O-],i,i,-6.5*,i,i,i,i,i,i,i,i,
CCc1ccc(O)c(CNCCNCc2cc(CC)ccc2O)c1,i,i,i,i,i,/,/,/,/,/,/,
SMILES,TRPC4 agonist,TRPC4 block,TRPC6 inh,TRPC6 act,TRPC4 potent,HEK293 MPD ctr-2,HEK293 MPD ctr 2-2,TRPC4 ctr mod,TRPC4/MOR inh 2,TRPC6 inh conf,TRPC6 act confirm,others
NCC(O)(c1ccc(Cl)cc1)c1ccc(Cl)cc1,i,i,-6.3*,i,i,i,i,i,40%*,i,i,
COc1ccc(Cn2c(=N)c(C(=O)NCC3CCCO3)cc3c(=O)n4ccccc4nc32)cc1 (stereo not given),i,i,-6.5*,i,i,i,i,-10%*,36%*,44%*,i,
CC(=O)Nc1ccc(CN2CCC(CO)(CCOc3ccccc3)CC2)cc1,i,i,i,i,i,/,/,/,/,/,/,
CCN(CC)c1nc2ccccc2c(N)c1-c1ccccc1,i,-7*,-6.9*,i,i,/,/,/,/,i,i,TRPC4 sel inh 2=42%*;TRPC4 spec=14%*;HEK293 MPD ctr 2-1=i;HEK293 MPD ctr-1=9.3%*
CC1CCN(S(=O)(=O)c2ccc(Cl)cc2Br)CC1,i,i,i,i,i,/,/,/,/,/,/,
O=C(c1cccc(S(=O)(=O)N2CCN(c3ccccc3)CC2)c1)N1CCN(c2ccccc2O)CC1,i,i,i,i,i,/,/,/,/,/,/,
CCCCCCCCOC(=O)C[N+](C)(C)C/C=C(/C)Cl,i,i,-7.6*,i,i,/,/,/,/,61%*,i,TRPC4 sel inh 2=i;TRPC4 spec=0.1%*;HEK293 MPD ctr 2-1=i;HEK293 MPD ctr-1=2.3%*

# Bioassay records as filed in PubChem.
